Activity calls are given as the source filed them. Residues, ends and D or L forms follow the SMILES beside them.
Assays:
Plasmodium falciparum [1] = assay: Antiplasmodial activity against Plasmodium falciparum FCB2 assessed as inhibition of merozoite invasion of human erythrocytes at 200 uM after 18 hrs using hydroethidine staining by flow cytometry; type: functional; details: FCB2, 18 h
Method in brief: (§1)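 Schizont-synchronized P. falciparum FCB-2 cultures incubated in triplicate with peptide (100 and 200 μM) using normal RBCs or, for the neuraminidase line, neuraminidase-treated RBCs. 37 °C for 18 h under 5% O2, 5% CO2, 90% N2. Cells washed with PBS, hydroethidine-labeled, read by flow cytometry (FL2). Inhibition controls were EGTA- and chloroquine-treated infected RBCs; uninfected RBCs served as invasion control.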

[2] = Binding affinity to RBC membrane receptor in human RBC assessed as dissociation constant by gamma counter
Method in brief: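 Saturation assay: 7.5 × 10^7 human RBCs incubated in triplicate with 125I-peptide over 0-2200 nM, with or without 6 nmol unlabeled peptide. Cells washed in HBS and counted by gamma counter. Kd, Hill coefficient and sites per cell came from Hill analysis.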

Homo sapiens [3] = species on record: Homo sapiens; assay: Binding affinity to RBC membrane receptor in human RBC assessed as specific binding activity measured as ratio of specifically bound peptide/added peptide by gamma counter
Method in brief: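 1 × 10^8 healthy-donor RBCs incubated in triplicate with four rising concentrations of 125I-peptide (0-560 nM), with or without unlabeled peptide, then washed in HBS (pH 7.4) and gamma-counted. Specific binding (total minus nonspecific) plotted against added peptide; the slope is the specific binding activity. The HABP cutoff is ≥2%.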

Homo sapiens [4] = species on record: Homo sapiens; assay: Binding affinity to RBC membrane receptor in 1 mg/mL chymotrypsin pretreated human RBC relative to untreated RBC
Method in brief: (§2)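 Human RBCs (60% hematocrit) treated 1 h at 37 °C with neuraminidase (150 μU/mL), chymotrypsin (1 mg/mL) or trypsin (1 mg/mL). Standard radiolabeled-peptide binding then run on treated cells at 20% hematocrit. Binding expressed relative to untreated RBCs set as 100%.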

Homo sapiens [5] = species on record: Homo sapiens; assay: Binding affinity to RBC membrane receptor in 150 uU/mL neuraminidase pretreated human RBC relative to untreated RBC; method in brief: as §2
Plasmodium falciparum [6] = assay: Antiplasmodial activity against Plasmodium falciparum FCB2 assessed as inhibition of merozoite invasion of neuraminidase pretreated human erythrocytes at 200 uM after 18 hrs using hydroethidine staining by flow cytometry; type: functional; method in brief: as §1
Homo sapiens [7] = species on record: Homo sapiens; assay: Binding affinity to RBC membrane receptor in 1 mg/mL trypsin pretreated human RBC relative to untreated RBC; method in brief: as §2
Homo sapiens [8] = species on record: Homo sapiens; assay: Binding affinity of radio labeled compound to 22 kDa RBC membrane receptor in human RBC cross-linked with bis-(sulfosuccinimidyl)suberate by autoradiography using SDS-PAGE
Method in brief: (§3)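 Radioiodinated peptide (chloramine-T method) incubated with 2.1 × 10^7 human RBCs, then cross-linked with BS3 (1 mg/mL) for 1 h at 4 °C. Reaction stopped with Tris-HCl. Membranes lysed (Tris/NaCl/EDTA/PMSF), mixed with Laemmli buffer, spun 15000g for 15 min, resolved on 12% SDS-PAGE against prestained markers.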

Homo sapiens [9] = species on record: Homo sapiens; assay: Binding affinity of radio labeled compound to 25 kDa RBC membrane receptor in human RBC cross-linked with bis-(sulfosuccinimidyl)suberate by autoradiography using SDS-PAGE; method in brief: as §3
Homo sapiens [10] = species on record: Homo sapiens; assay: Binding affinity of radio labeled compound to 32 kDa RBC membrane receptor in human RBC cross-linked with bis-(sulfosuccinimidyl)suberate by autoradiography using SDS-PAGE; method in brief: as §3
Homo sapiens [11] = species on record: Homo sapiens; assay: Binding affinity of radio labeled compound to 20 kDa RBC membrane receptor in human RBC cross-linked with bis-(sulfosuccinimidyl)suberate by autoradiography using SDS-PAGE; method in brief: as §3
Plasmodium falciparum [12] = assay: Antiplasmodial activity against Plasmodium falciparum FCB2 assessed as inhibition of merozoite invasion of human erythrocytes at 1.85 mg/mL after 18 hrs using hydroethidine staining by flow cytometry; type: functional; parameters: scale not given: the % may be the effect or the level left; method in brief: as §1
Plasmodium falciparum [13] = assay: Antiplasmodial activity against Plasmodium falciparum FCB2 assessed as inhibition of merozoite invasion of human erythrocytes at 0.93 mg/mL after 18 hrs using hydroethidine staining by flow cytometry; type: functional; parameters: scale not given: the % may be the effect or the level left; method in brief: as §1
Plasmodium falciparum [14] = assay: Antiplasmodial activity against Plasmodium falciparum FCB2 assessed as inhibition of merozoite invasion of human erythrocytes at 1.9 mg/mL after 18 hrs using hydroethidine staining by flow cytometry; type: functional; parameters: scale not given: the % may be the effect or the level left; method in brief: as §1

| Kd [2] | Activity (Homo sapiens [3]) | Activity (Homo sapiens [4]) | Activity (Homo sapiens [5]) | Activity (Homo sapiens [7]) | Activity (Homo sapiens [8]) | Activity (Homo sapiens [9]) | Activity (Homo sapiens [10]) | Activity (Homo sapiens [11]) | Compound | inhibition at 200 µM (Plasmodium falciparum [1]) | inhibition at 200 µM (Plasmodium falciparum [6]) | Activity (Plasmodium falciparum [12]) | Activity (Plasmodium falciparum [13]) | Activity (Plasmodium falciparum [14]) |
| --- | --- | --- | --- | --- | --- | --- | --- | --- | --- | --- | --- | --- | --- | --- |
| 480 nM | > 2% | 26.3% | 312% | 16.7% |  |  |  |  | H-YDKLNEHVINNLYTKSKDSL-OH | 43% | 39% |  |  |  |
|  | > 2% |  |  |  |  |  |  |  | H-EHTIYTLYQEIKTNLENIEQ-OH | 72% | 71% |  |  |  |
|  | > 2% | 169% | 94.3% | 220% |  |  |  |  | H-NILMDEIENYVKKYTESNRI-OH | 46% | 49% |  |  |  |
| 850 nM | > 2% | 22.5% | 92.2% | 43.9% |  |  |  |  | H-LNTILHRNEQTKNATRSYNM-OH | 47% | 46% |  |  |  |
|  | > 2% | 93.2% | 200% | 93% |  |  |  |  | H-MLSIFQDTKYGKHKNQQILS-OH | 52% | 42% |  |  |  |
| 1200 nM | > 2% | 31.4% | 166% | 24.9% |  |  |  |  | H-LFDYTHLWDNAQFTRTKENI-OH | 50% | 58% |  |  |  |
| 850 nM | > 2% | 79.7% | 94.9% | 43% |  |  |  |  | H-LNFTHKTIQQILQQQYKNNT-OH | 45% | 47% |  |  |  |
|  | > 2% | 209% | 152% | 79.4% |  |  |  |  | CC[C@H](C)[C@H](NC(=O)[C@H](Cc1cnc[nH]1)NC(=O)[C@H](CO)NC(=O)[C@@H]1CCCN1C(=O)[C@H](CCC(N)=O)NC(=O)[C@@H](NC(=O)[C@@H](N)CC(C)C)[C@@H](C)CC)C(=O)N[C@@H](Cc1cnc[nH]1)C(=O)N[C@@H](CC(C)C)C(=O)N[C@@H](Cc1cnc[nH]1)C(=O)N[C@@H](CCCCN)C(=O)N[C@@H](CCSC)C(=O)N[C@@H](CCCCN)C(=O)N[C@@H](CC(C)C)C(=O)N1CCC[C@H]1C(=O)N[C@H](C(=O)N[C@H](C(=O)N[C@@H](CCC(N)=O)C(=O)N[C@@H](CCC(N)=O)C(=O)N[C@@H](CCC(N)=O)C(=O)N[C@@H](Cc1ccc(O)cc1)C(=O)O)[C@H](C)O)[C@@H](C)CC | 48% | 43% |  |  |  |
| 400 nM | > 2% | 114% | 153% | 87% | Active | Active | Active | Active | H-YNKNNIKDIYQQFKNIQQQL-OH | 46% | 49% |  |  |  |
|  | < 2% |  |  |  |  |  |  |  | H-NEEENEMGYGITNKRKNSET-OH | 43% | 40% |  |  |  |
|  | > 2% |  |  |  |  |  |  |  | H-FKQILELKEKEHYITNKHTY-OH | 46% | 47% |  |  |  |
|  | > 2% | 135% | 89.5% | 55.5% |  |  |  |  | H-NTTETQLNHIKQNINHFKYF-OH | 97% | 97% |  |  |  |
| 870 nM | > 2% | 52.8% | 101% | 172% | Active | Active | Active | Active | CC[C@H](C)[C@H](NC(=O)[C@H](CC(=O)O)NC(=O)[C@H](CC(=O)O)NC(=O)[C@@H](NC(=O)[C@H](Cc1ccc(O)cc1)NC(=O)[C@H](CCCCN)NC(=O)[C@H](CCCCN)NC(=O)[C@@H](NC(=O)[C@H](CC(N)=O)NC(=O)[C@@H](NC(=O)[C@@H](N)CS)[C@@H](C)O)[C@@H](C)CC)[C@@H](C)O)C(=O)N[C@@H](CS)C(=O)N[C@@H](CC(C)C)C(=O)N[C@@H](CO)C(=O)N[C@H](C(=O)N[C@@H](CCCCN)C(=O)N1CCC[C@H]1C(=O)N[C@@H](CCCCN)C(=O)N[C@@H](C)C(=O)N[C@@H](CC(C)C)C(=O)O)[C@@H](C)CC (H-CTNIKKYTDDICLSIKPKAL-OH) | 52% | 47% |  |  |  |
|  | > 2% | 0.01% | 110% | 1.01% | Active | Active | Active | Active | H-QEKNTLAQFLYNADIKKYID-OH | 38% | 53% |  |  |  |

More lines, now with the values behind:

| Compound | Kd [2] | Activity (Homo sapiens [3]) | Activity (Homo sapiens [4]) | Activity (Homo sapiens [5]) | Activity (Homo sapiens [7]) | Activity (Homo sapiens [8]) | Activity (Homo sapiens [9]) | Activity (Homo sapiens [10]) | Activity (Homo sapiens [11]) | inhibition at 200 µM (Plasmodium falciparum [1]) | inhibition at 200 µM (Plasmodium falciparum [6]) | Activity (Plasmodium falciparum [12]) | Activity (Plasmodium falciparum [13]) | Activity (Plasmodium falciparum [14]) |
| --- | --- | --- | --- | --- | --- | --- | --- | --- | --- | --- | --- | --- | --- | --- |
| H-KIMQNIQQTTNRLKINIKKIY-OH | 750 nM | > 2% | 60.1% | 129% | 15.2% |  |  |  |  | 54% | 46% |  |  |  |
| H-LPEHIKQKSVSELNIYMKQI-OH |  | > 2% |  |  |  |  |  |  |  | 41% | 42% |  |  |  |
| H-CIQIKKKVDELYNIYDQLFK-OH |  | > 2% | 53.3% | 80.7% | 75.2% | Active | Active | Active | Active | 46% | 50% |  |  |  |
| H-KNSQNQHDINKTHHTNNNYD-OH |  |  |  |  |  |  |  |  |  | 37% | 3% |  |  |  |
| CCN(CC)CCCC(C)Nc1ccnc2cc(Cl)ccc12 (centres undefined) [CHLOROQUINE] |  |  |  |  |  |  |  |  |  |  |  | 97% | 96% |  |
| H-KHIVNKIQENFKLNQNKYIH-OH | 590 nM | > 2% | 132% | 115% | 94.1% |  |  |  |  | 51% | 51% |  |  |  |
| H-QEQNRIYNELQNKIKQIKNV-OH | 880 nM | > 2% | 102% | 93% | 32% | Active | Active | Active | Active | 85% | 88% |  |  |  |
| H-QIYKNELKDRIKETQTKINL-OH | 590 nM | > 2% | 288% | 128% | 0.03% | Active | Active | Active | Active | 47% | 49% |  |  |  |
| O=C(O)CN(CCOCCOCCN(CC(=O)O)CC(=O)O)CC(=O)O [EGTAZIC ACID] |  |  |  |  |  |  |  |  |  |  |  |  |  | 90% |
| H-QNYNQENQEKSKMIDSENEK-OH |  |  |  |  |  |  |  |  |  | 39% | 37% |  |  |  |

— ChEMBL document CHEMBL1250450, “Well-defined regions of the Plasmodium falciparum reticulocyte binding protein homologue 4 mediate interaction with red blood cell membrane” (J Med Chem, 2010)
